According to ChEMBL document CHEMBL1143579, “Synthesis and pharmacology of N1-substituted piperazine-2,3-dicarboxylic acid derivatives acting as NMDA receptor antagonists” (J Med Chem, 2005):

Assays:
[1] = target: Glutamate NMDA receptor; Grin1/Grin2b (Rattus norvegicus, UniProt P35439+Q00960); experiment: Inhibitory constant against (S)-glutamate and glycine evoked currents mediated by N-methyl-D-aspartate glutamate receptor NR1a/NR2B expressed in Xenopus oocytes; type: cell-based, Oocyte
How it was run: (§1)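 Xenopus laevis oocytes were injected with NR1a and NR2 subunit RNA (1:3 molar ratio, 15-30 ng total) and held in ND-96 at 17 °C for 1-5 days. Currents were recorded by two-microelectrode voltage clamp at a holding potential of […] in 116 mM NaCl, 2 mM KCl, 2 mM BaCl2, 5 mM HEPES, pH 7.4. The steady plateau response to bath-applied 10 µM L-glutamate plus 10 µM glycine was measured. Apparent Ki was obtained as IC50(obs)/(1 + [agonist]/EC50).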

[2] = target: Glutamate NMDA receptor; Grin1/Grin2a (Rattus norvegicus, UniProt P35439+Q00959); experiment: Inhibitory constant against (S)-glutamate and glycine evoked currents mediated by N-methyl-D-aspartate glutamate receptor NR1a/NR2A expressed in Xenopus oocytes; type: cell-based, Oocyte
Chain of Glutamate NMDA receptor; Grin1/Grin2a (Q00959 whole entry, other chains not shown): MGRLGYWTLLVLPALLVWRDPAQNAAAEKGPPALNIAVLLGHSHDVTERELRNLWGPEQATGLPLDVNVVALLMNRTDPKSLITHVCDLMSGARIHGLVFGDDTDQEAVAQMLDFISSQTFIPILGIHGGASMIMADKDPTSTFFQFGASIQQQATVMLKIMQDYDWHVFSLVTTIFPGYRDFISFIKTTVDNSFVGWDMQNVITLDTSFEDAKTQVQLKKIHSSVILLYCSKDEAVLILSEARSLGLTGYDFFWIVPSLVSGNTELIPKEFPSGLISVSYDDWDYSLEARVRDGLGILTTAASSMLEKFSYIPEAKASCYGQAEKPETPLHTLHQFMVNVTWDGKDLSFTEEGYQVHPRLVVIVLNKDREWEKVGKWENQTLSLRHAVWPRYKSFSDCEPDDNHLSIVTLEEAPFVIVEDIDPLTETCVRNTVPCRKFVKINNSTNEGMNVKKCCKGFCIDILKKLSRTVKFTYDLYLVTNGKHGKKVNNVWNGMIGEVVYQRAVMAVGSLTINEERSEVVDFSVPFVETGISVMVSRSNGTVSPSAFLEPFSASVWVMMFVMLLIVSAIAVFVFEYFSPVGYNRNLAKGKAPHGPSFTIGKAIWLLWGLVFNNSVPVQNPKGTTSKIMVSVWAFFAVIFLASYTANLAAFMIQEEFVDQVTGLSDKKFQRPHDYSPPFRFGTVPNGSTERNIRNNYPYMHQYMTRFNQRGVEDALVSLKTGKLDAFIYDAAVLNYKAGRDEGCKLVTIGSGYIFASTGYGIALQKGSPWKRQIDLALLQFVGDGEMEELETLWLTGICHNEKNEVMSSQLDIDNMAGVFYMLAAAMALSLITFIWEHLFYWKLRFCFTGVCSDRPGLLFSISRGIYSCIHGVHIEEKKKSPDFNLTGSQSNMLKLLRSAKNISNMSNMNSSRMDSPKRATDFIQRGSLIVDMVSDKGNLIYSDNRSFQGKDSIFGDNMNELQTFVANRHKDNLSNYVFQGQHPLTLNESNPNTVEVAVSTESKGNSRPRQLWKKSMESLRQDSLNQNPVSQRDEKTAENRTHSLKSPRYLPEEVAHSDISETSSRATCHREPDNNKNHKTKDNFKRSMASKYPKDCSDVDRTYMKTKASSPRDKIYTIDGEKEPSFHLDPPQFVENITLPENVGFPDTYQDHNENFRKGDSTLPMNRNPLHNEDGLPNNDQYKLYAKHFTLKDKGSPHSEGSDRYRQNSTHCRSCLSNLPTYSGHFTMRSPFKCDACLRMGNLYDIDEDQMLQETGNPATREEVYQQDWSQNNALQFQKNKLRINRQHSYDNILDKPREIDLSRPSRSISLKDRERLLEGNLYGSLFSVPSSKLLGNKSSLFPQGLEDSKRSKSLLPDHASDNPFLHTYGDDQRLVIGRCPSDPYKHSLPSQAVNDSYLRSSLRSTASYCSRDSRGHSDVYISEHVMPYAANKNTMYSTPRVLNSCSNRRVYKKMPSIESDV
How it was run: (§2)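 Xenopus laevis oocytes were injected with NR1a and NR2 subunit RNA (1:3 molar ratio, 15-30 ng total) and held in ND-96 at 17 °C for 1-5 days. The steady plateau response to bath-applied 10 µM L-glutamate plus 10 µM glycine was measured. Apparent Ki was obtained as IC50(obs)/(1 + [agonist]/EC50).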

[3] = Inhibitory constant against (S)-glutamate and glycine evoked currents mediated by N-methyl-D-aspartate glutamate receptor NR1a/NR2D expressed in Xenopus oocytes; type: cell-based, Rattus norvegicus; conditions: oocyte; how it was run: as §2
[4] = target: Glutamate NMDA receptor; Grin1/Grin2c (Rattus norvegicus, UniProt P35439+Q00961); experiment: Inhibitory constant against (S)-glutamate and glycine evoked currents mediated by N-methyl-D-aspartate glutamate receptor NR1a/NR2C expressed in Xenopus oocytes; type: cell-based, Oocyte; how it was run: as §1
Chain of Glutamate NMDA receptor; Grin1/Grin2c (Q00961 whole entry, other chains not shown): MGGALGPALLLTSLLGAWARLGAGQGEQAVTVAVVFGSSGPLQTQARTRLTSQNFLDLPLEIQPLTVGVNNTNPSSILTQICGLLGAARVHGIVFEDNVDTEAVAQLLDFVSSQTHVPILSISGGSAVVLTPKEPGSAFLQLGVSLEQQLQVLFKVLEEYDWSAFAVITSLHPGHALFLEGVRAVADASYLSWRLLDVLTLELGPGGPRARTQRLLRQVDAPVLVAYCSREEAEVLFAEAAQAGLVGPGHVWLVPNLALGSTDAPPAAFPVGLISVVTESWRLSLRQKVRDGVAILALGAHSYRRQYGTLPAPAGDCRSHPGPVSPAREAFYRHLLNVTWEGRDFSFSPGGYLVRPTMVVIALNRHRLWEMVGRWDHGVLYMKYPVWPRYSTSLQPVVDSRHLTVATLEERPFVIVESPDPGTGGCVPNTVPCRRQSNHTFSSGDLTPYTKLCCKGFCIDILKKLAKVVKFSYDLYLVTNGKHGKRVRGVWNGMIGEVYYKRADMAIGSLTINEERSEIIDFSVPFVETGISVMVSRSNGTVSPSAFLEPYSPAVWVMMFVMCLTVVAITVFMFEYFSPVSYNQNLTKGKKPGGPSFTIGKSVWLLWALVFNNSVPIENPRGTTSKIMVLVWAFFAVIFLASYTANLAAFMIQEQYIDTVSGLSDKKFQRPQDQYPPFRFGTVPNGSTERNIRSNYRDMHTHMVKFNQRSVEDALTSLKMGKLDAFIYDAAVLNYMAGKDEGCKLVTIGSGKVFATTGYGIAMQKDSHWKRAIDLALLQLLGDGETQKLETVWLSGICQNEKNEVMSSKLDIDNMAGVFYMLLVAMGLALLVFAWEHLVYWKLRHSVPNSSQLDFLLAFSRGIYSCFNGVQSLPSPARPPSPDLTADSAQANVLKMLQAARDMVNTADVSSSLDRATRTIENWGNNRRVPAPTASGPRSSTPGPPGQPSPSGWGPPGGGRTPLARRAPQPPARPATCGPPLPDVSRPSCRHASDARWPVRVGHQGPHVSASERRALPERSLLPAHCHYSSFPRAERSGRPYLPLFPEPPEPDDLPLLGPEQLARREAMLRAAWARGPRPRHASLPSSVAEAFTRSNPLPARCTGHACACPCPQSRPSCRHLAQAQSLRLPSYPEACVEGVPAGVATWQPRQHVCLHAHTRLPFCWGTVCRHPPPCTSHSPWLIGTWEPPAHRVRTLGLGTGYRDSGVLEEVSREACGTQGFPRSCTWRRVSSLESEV

Chain of Glutamate NMDA receptor; Grin1/Grin2b (Q00960 whole entry, other chains not shown): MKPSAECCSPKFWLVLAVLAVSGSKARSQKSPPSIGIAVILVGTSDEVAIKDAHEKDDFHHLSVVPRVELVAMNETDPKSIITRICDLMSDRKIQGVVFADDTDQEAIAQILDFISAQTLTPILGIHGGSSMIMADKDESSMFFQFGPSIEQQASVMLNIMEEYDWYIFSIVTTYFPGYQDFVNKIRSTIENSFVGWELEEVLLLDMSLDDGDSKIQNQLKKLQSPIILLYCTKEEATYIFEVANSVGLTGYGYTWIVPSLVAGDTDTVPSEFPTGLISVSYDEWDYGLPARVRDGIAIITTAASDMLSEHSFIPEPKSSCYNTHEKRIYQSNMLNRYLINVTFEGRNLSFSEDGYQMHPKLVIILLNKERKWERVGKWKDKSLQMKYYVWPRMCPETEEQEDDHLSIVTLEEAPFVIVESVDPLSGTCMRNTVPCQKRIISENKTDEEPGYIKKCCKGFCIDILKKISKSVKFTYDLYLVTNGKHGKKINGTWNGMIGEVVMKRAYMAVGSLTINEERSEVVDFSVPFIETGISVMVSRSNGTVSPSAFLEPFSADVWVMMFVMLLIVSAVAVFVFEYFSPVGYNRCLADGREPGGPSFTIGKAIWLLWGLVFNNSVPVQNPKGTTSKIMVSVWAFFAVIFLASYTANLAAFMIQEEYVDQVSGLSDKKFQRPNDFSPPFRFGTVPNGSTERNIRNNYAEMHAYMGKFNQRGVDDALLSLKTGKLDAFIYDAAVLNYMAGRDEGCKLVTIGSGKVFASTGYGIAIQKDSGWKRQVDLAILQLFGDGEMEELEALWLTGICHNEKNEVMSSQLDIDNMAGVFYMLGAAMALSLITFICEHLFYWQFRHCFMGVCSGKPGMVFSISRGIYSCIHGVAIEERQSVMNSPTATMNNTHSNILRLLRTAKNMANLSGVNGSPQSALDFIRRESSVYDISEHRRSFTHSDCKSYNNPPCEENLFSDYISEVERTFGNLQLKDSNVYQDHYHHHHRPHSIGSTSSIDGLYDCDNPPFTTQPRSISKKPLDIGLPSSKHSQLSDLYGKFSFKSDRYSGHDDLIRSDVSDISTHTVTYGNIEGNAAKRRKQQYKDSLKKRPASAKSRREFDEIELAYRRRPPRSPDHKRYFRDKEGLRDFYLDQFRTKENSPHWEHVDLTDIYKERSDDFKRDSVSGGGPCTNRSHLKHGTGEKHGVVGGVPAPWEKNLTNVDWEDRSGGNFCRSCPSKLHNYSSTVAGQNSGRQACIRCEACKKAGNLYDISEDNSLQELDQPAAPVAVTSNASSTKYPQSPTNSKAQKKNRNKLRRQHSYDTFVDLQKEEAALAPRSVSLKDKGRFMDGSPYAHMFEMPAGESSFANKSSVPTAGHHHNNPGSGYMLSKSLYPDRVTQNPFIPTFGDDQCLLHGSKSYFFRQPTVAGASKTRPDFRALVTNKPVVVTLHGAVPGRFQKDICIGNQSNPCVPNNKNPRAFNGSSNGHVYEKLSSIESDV

Row | Compound | Ki [1] | Ki [2] | Ki [3] | Ki [4]
1 | O=C(O)[C@H]1NCCN(S(=O)(=O)c2ccc(-c3ccccc3)cc2)[C@H]1C(=O)O | 16.2 µM | 13.6 µM | 10.9 µM | 8.67 µM
2 | O=C(O)[C@H]1NCCN(C(=O)/C=C/c2ccc3ccccc3c2)[C@H]1C(=O)O | 0.3 µM | 0.84 µM | 1.94 µM | 0.85 µM
3 | O=C(O)[C@H]1NCCN(C(=O)c2ccc3ccccc3c2)[C@H]1C(=O)O | 18.2 µM | – | – | 3.89 µM
4 | O=C(O)[C@H]1NCCN(C(=O)c2ccccc2)[C@H]1C(=O)O | > 100 µM | > 100 µM | > 100 µM | > 100 µM
5 | O=C(O)[C@H]1NCCN(C(=O)c2ccc3ccc4ccccc4c3c2)[C@H]1C(=O)O | 19.3 µM | 14.2 µM | 2.78 µM | 4.22 µM
6 | O=C(O)[C@H]1NCCN(C(=O)c2ccc3c(c2)CCc2cc(Br)ccc2-3)[C@H]1C(=O)O | 2.15 µM | 3.88 µM | 1.03 µM | 0.66 µM
7 | O=C(O)[C@H]1NCCN(C(=O)c2ccc3c(ccc4cc(Br)ccc43)c2)[C@H]1C(=O)O | 0.25 µM | 0.32 µM | 0.15 µM | 0.0994 µM
8 | O=C(O)[C@H]1NCCN(Cc2ccc3c(ccc4ccccc43)c2)[C@H]1C(=O)O | 10.2 µM | 11.2 µM | 3.18 µM | 2.67 µM
9 | O=C(O)[C@H]1NCCN(C(=O)c2ccc3c(c2)Cc2ccccc2-3)[C@H]1C(=O)O | 3.25 µM | – | 2.17 µM | 1.17 µM
10 | C[C@H](NC(c1cccc2nc(O)c(O)nc12)P(=O)(O)O)c1ccc(Br)cc1 (stereo partly specified) | 0.067 µM | 0.0054 µM | 0.037 µM | 0.0116 µM
11 | N[C@H](CCCCCP(=O)(O)O)C(=O)O | 4.14 µM | 0.49 µM | 17.1 µM | 6.42 µM
12 | O=C(O)[C@H]1NCCN(C(=O)/C=C/c2ccccc2)[C@H]1C(=O)O | 18 µM | 13.2 µM | 59.7 µM | 27 µM
13 | O=C1c2ccccc2-c2ccc(C(=O)N3CCN[C@H](C(=O)O)[C@@H]3C(=O)O)cc21 | 9.36 µM | 7.97 µM | 6.45 µM | 4.42 µM
14 | O=C(O)[C@H]1NCCN(C(=O)c2ccc3c(c2)CCc2ccccc2-3)[C@H]1C(=O)O | 0.76 µM | 1.54 µM | 0.57 µM | 0.29 µM
15 | O=C(O)[C@H]1NCCN(C(=O)c2ccc(-c3ccccc3Br)cc2)[C@H]1C(=O)O | 22.1 µM | 42.9 µM | 12.9 µM | 8.49 µM
16 | O=C(O)[C@H]1NCCN(C(=O)c2ccc(-c3ccccc3)cc2)[C@H]1C(=O)O | 5.01 µM | 15.8 µM | 4.29 µM | 8.98 µM
17 | O=C(O)[C@H]1NCCN(C(=O)c2ccc(-c3ccc(F)cc3)cc2)[C@H]1C(=O)O | 13.4 µM | 8.78 µM | 8.02 µM | 7.38 µM
18 | O=C(O)[C@H]1NCCN(C(=O)c2ccc3c(ccc4ccccc43)c2)[C@H]1C(=O)O | 0.31 µM | 0.55 µM | 0.125 µM | 0.096 µM
19 | O=C(O)[C@@H]1NCCN(C(=O)c2ccc3c(ccc4ccccc43)c2)[C@H]1C(=O)O | 9.08 µM | 10.5 µM | 6.03 µM | 4.88 µM
20 | O=C(O)[C@H]1CN(CCCP(=O)(O)O)CCN1 | 0.27 µM | 0.041 µM | 1.99 µM | 0.63 µM
21 | N[C@H](CCCP(=O)(O)O)C(=O)O | 0.46 µM | 0.28 µM | 3.71 µM | 1.64 µM
